# From ChEMBL document CHEMBL2029329, “Synthesis and biological evaluation of 1,4-diaryl-2-azetidinones as specific anticancer agents: activation of adenosine monophosphate activated protein kinase and induction of apoptosis” (J Med Chem, 2012)
# The source made the active and inactive calls. The rule behind the calls is not given here.
# Experiments:
# T84 = assay: Antiproliferative activity in human T84 cells assessed as cell viability after 72 hrs by MTT assay; assay type: functional, cell-based
# Procedure, shortened: (§1)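 Each line was grown in its own medium: DMEM for HuTu-80, EMEM/NEAA for MCF-7, EMEM/F12 for SKNBE, DMEM/F12 with 5% FBS for T84, Leibovitz's for the SW lines. Cells were seeded, left 24 h, then exposed to graded concentrations for 72 h. MTT was given 2 h, absorbance read at 570 nm. IC50 is 50% absorbance inhibition versus control, from dose-response curves; mean ± SD of ≥3 independent experiments, each in triplicate.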
# SW48 = assay: Antiproliferative activity in human SW48 cells assessed as cell viability after 72 hrs by MTT assay; assay type: functional, cell-based; procedure, shortened: as §1
# SW480 = assay: Antiproliferative activity in human SW480 cells assessed as cell viability after 72 hrs by MTT assay; assay type: functional, cell-based; procedure, shortened: as §1
# Tubulin = Tubulin (Sus scrofa, UniProt P02554+P02550); assay: Inhibition of porcine brain tubulin polymerization after 30 mins by spectrophotometry
# Procedure, shortened: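 Porcine brain tubulin at 2.5 mg/mL was used in 80 mM PIPES pH 6.9, 1 mM MgCl2, 2 mM EGTA, 10% glycerol, with 1 mM GTP and graded compound (0.2% DMSO vehicle). Turbidity was followed at 340 nm, 37 °C.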
# SW-620 = assay: Antiproliferative activity in human SW620 cells assessed as cell viability after 72 hrs by MTT assay; assay type: functional, cell-based; procedure, shortened: as §1
# MCF7 = assay: Antiproliferative activity in human MCF7 cells assessed as cell viability after 72 hrs by MTT assay; assay type: functional, cell-based; procedure, shortened: as §1
# [1] = Antiproliferative activity in human SK-N-BE cells assessed as cell viability after 72 hrs by MTT assay; assay type: functional, cell-based; procedure, shortened: as §1
# [2] = Antiproliferative activity in human HuTu 80 cells assessed as cell viability after 72 hrs by MTT assay; assay type: functional, cell-based, HuTu80; procedure, shortened: as §1
# HeLa = assay: Antiproliferative activity in human HeLa cells assessed as cell viability at 10 uM after 48 hrs by MTT assay; assay type: functional, cell-based
# Procedure, shortened: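 HeLa cells were kept in DMEM with 10% FBS at 37 °C, 5% CO2. They were seeded, left 24 h, then given 10 μM compound for 48 h. MTT was added for 2 h at 37 °C, formazan solubilized, absorbance read at 570 nm, and viability compared with control cells.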
# [3] = molecular target: T1, AMP-activated protein kinase, AMPK (Homo sapiens) (UniProt P54646+O43741+P54619+Q9UGJ0+Q9Y478+Q13131+Q9UGI9); assay: Induction of AMPK-mediated p53 pser15 accumulation in human […] cells at 30 nM after 24 hrs by Western blot analysis; assay type: cell-based
# Procedure, shortened: (§2)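 HuTu-80 cells were exposed to 30 nM compound for 24 h, with 0.1% DMSO as vehicle. pT172-AMPK and pS792-Raptor were blotted from total RIPA extracts with vinculin for loading. pS15-p53 and total p53 were blotted from nuclear extracts with fibrillarin as nuclear control.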
# [4] = Cell cycle arrest in human HuTu 80 cells assessed as accumulation at G2/M phase at 30 nM after 48 to 72 hrs by propidium iodide-based flow cytometry; assay type: functional; details: HuTu80
# Procedure, shortened: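 HuTu-80 cells were exposed to 30 nM compound for 48 and 72 h, with 0.1% DMSO as vehicle. Cells were trypsinized, washed in PBS, fixed in 75% ethanol at 4 °C and stained with propidium iodide. DNA content was measured by flow cytometry.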
# [5] = molecular target: T1, AMP-activated protein kinase, AMPK (Homo sapiens); assay: Induction of AMPK phosphorylation at Thr172 residue in human […] cells at 30 nM after 24 hrs by Western blot analysis; assay type: cell-based; procedure, shortened: as §2
# [6] = molecular target: T1, AMP-activated protein kinase, AMPK (Homo sapiens); assay: Induction of AMPK phosphorylation at Thr172 residue in human SW48 cells at 30 nM after 16 hrs by Western blot analysis; assay type: cell-based
# Procedure, shortened: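 SW48 cells were exposed to 30 nM compound for 16 h, with 0.1% DMSO as vehicle. Total RIPA lysates (with protease and phosphatase inhibitors) were blotted for pT172-AMPK and total AMPK.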
# [7] = molecular target: T1, AMP-activated protein kinase, AMPK (Homo sapiens); assay: Induction of AMPK-mediated raptor phosphorylation at ser792 residue in human […] cells at 30 nM after 24 hrs by Western blot analysis; assay type: cell-based; procedure, shortened: as §2
# HuTu 18 [8] = assay: Effect on AKT phosphorylation at ser473 in human […] cells at 30 nM after 24 hrs by Western blot analysis; assay type: cell-based
# Procedure, shortened: (§3)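 HuTu-80 cells were exposed to 30 nM compound for 24 h, with 0.1% DMSO as vehicle. They were then mock treated or stimulated with 10 μg/mL insulin for 10 min. Total RIPA extracts were probed by Western blot for pS473-Akt and total Akt, with vinculin as loading control.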
# [9] = Cell cycle arrest in human HuTu 80 cells assessed as accumulation at sub-G1 phase at 30 nM after 48 hrs by propidium iodide-based flow cytometry (reference value: 3.3 %); details: HuTu80
# [10] = Cell cycle arrest in human HuTu 80 cells assessed as […] at sub-G1 phase at 30 nM by propidium iodide-based flow cytometry; assay type: functional; details: HuTu80, TDE = time-dependent effect
# HuTu 18 [11] = assay: Effect on AKT phosphorylation at ser473 in insulin-stimulated human […] cells at 30 nM after 24 hrs by Western blot analysis; assay type: cell-based; procedure, shortened: as §3
# HuTu80 [12] = assay: Induction of apoptosis in human HuTu 80 cells assessed as PARP cleavage at 30 nM after 24 hrs by Western blot analysis
# HuTu80 [13] = assay: Induction of apoptosis in human HuTu 80 cells assessed as caspase-3 cleavage at 30 nM after 24 hrs by Western blot analysis
# [14] = molecular target: T1, AMP-activated protein kinase, AMPK (Homo sapiens); assay: Induction of AMPK-mediated p53 phosphorylation at ser15 residue in human […] cells at 30 nM after 24 hrs by Western blot analysis; assay type: cell-based; procedure, shortened: as §2
# [15] = Cell cycle arrest in human HuTu 80 cells assessed as […] at sub-G1 phase at 30 nM after 72 hrs by propidium iodide-based flow cytometry (reference value: 4.3 %); assay type: functional; design: scale not given: the % may be the effect or the level left; details: HuTu80
# [16] = Antiproliferative activity in human CCD-841-CoN cells assessed as cell viability at 10 uM after 72 hrs by MTT assay; assay type: cell-based
# Procedure, shortened: (§4)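 Normal cells (CCD841CoN in EMEM/NEAA with 10% FBS; FHs74 in DMEM with 10% FBS, EGF 30 ng/mL, insulin 10 μg/mL) were seeded and grown for 24 h at 37 °C, 5% CO2, then given compound at 10 μM. Viability was read by MTT: 2 h at 37 °C, formazan solubilized, absorbance at 570 nm.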
# [17] = Antiproliferative activity in human FHs74 cells assessed as cell viability at 10 uM after 72 hrs by MTT assay; assay type: cell-based; procedure, shortened: as §4
# [18] = Antiproliferative activity in human renal cancer cells; assay type: functional, cell-based; details: Cancer cell lines
structure (smiles),measurement,setting,value
COc1ccc([C@H]2[C@H](O)C(=O)N2c2cc(OC)c(OC)c(OC)c2)cc1O (racemic) [listing 1 of 2 here],IC50,T84; t84,45.4 nM
same,IC50,"SW48; Homo sapiens, SW48, 72 h",15.2 nM
same,IC50,"SW480; Homo sapiens, SW480, 72 h",22.1 nM
same,IC50,Tubulin,3800 nM
same,IC50,SW-620; sw-620,13.6 nM
same,IC50,"MCF7; Homo sapiens, MCF7, 72 h",6.14 nM
same,IC50,[1]; sk-n-be,4.2 nM
same,IC50,[2]; hutu80,13.4 nM
COc1ccc([C@H]2[C@H](O)C(=O)N2c2cc(OC)cc(OC)c2)cc1 (stereo in doubt; (+)),IC50,T84; t84,6.77 nM
same,IC50,SW48; sw48,11.1 nM
same,IC50,SW480; sw480,16.7 nM
same,IC50,Tubulin,1300 nM
same,IC50,SW-620; sw-620,8.58 nM
same,IC50,MCF7; mcf7,4.01 nM
same,IC50,[1]; sk-n-be,1.12 nM
same,IC50,[2]; hutu80,8.02 nM
COc1ccc([C@H]2[C@H](O)C(=O)N2c2cc(OC)c(OC)c(OC)c2)cc1O (racemic) [listing 2 of 2 here],Activity,HeLa,Active
same,Activity,[3],Active
same,Activity,[4],Active
same,Activity,[5],Active
same,Activity,[6],Active
same,Activity,[7],Active
same,Activity,HuTu 18 [8],inactive
same,Activity,[9],22.9%
same,Activity,[10],tde
same,Activity,HuTu 18 [11],inactive
same,Activity,HuTu80 [12],Active
same,Activity,HuTu80 [13],Active
same,Activity,[14],Active
same,Activity,[15],32.7%
COc1ccc([C@H]2[C@H](O)C(=O)N2c2cc(OC)cc(OC)c2)cc1 (racemic) [listing 1 of 2 here],Activity,[16],Non-toxic
same,IC50,"T84; Homo sapiens, T84, 72 h",5.73 nM
same,IC50,"SW48; Homo sapiens, SW48, 72 h",12.1 nM
same,IC50,"SW480; Homo sapiens, SW480, 72 h",24.2 nM
same,Activity,[17],Non-toxic
same,IC50,Tubulin,3600 nM
same,IC50,"SW-620; Homo sapiens, SW-620, 72 h",6.6 nM
same,IC50,"MCF7; Homo sapiens, MCF7, 72 h",5.19 nM
same,IC50,[1]; sk-n-be,2.25 nM
same,IC50,[2]; hutu80,9.05 nM
COc1ccc(N2C(=O)[C@@H](O)[C@@H]2c2cc(OC)c(OC)c(OC)c2)cc1O (racemic),Activity,HeLa,Active
same,IC50,"[2]; Homo sapiens, HuTu80, 72 h",406 nM
COc1ccc([C@H]2[C@H](O)C(=O)N2c2cc(OC)c(OC)c(OC)c2)cc1O (stereo in doubt; (+)),Activity,[16],Non-toxic
same,IC50,T84; t84,20.3 nM
same,IC50,SW48; sw48,9.81 nM
same,IC50,SW480; sw480,12.5 nM
same,Activity,[17],Non-toxic
same,IC50,Tubulin,1610 nM
same,IC50,SW-620; sw-620,3.37 nM
same,IC50,MCF7; mcf7,4.47 nM
same,IC50,[1]; sk-n-be,1.32 nM
same,IC50,[2]; hutu80,3.05 nM
COc1ccc([C@@H]2[C@H](O)C(=O)N2c2cc(OC)c(OC)c(OC)c2)cc1[N+](=O)[O-],IC50,[18],29.2 nM
same,IC50,"[2]; Homo sapiens, HuTu80, 72 h",529 nM
COc1ccc(N2C(=O)[C@@H](O)[C@H]2c2cc(OC)c(OC)c(OC)c2)cc1O (racemic),Activity,HeLa,Active
same,IC50,"[2]; Homo sapiens, HuTu80, 72 h",2550 nM
COc1ccc([C@H]2[C@H](O)C(=O)N2c2cc(OC)c(OC)c(OC)c2)cc1O (stereo in doubt; (-)),IC50,[2]; hutu80,590 nM
COc1ccc([C@@H]2[C@H](O)C(=O)N2c2cc(OC)c(OC)c(OC)c2)cc1O (racemic),Activity,HeLa,Active
same,IC50,"[2]; Homo sapiens, HuTu80, 72 h",28.8 nM
COc1ccc([C@H]2[C@H](O)C(=O)N2c2cc(OC)cc(OC)c2)cc1 (racemic) [listing 2 of 2 here],Activity,HeLa,Active
same,Activity,[3],Active
same,Activity,[4],Active
same,Activity,[5],Active
same,Activity,[6],Active
same,Activity,[7],Active
same,Activity,HuTu 18 [8],inactive
same,Activity,[9],28.5%
same,Activity,[10],tde
same,Activity,HuTu 18 [11],inactive
same,Activity,HuTu80 [12],Active
same,Activity,HuTu80 [13],Active
same,Activity,[14],Active
same,Activity,[15],35%
COc1ccc(/C=C\c2cc(OC)c(OC)c(OC)c2)cc1O [COMBRETASTATIN A4],Activity,HeLa,Active
same,IC50,"T84; Homo sapiens, T84, 72 h",23.4 nM
same,IC50,"SW48; Homo sapiens, SW48, 72 h",3.32 nM
same,Activity,[3],Active
same,IC50,"SW480; Homo sapiens, SW480, 72 h",3.63 nM
same,Activity,[9],24.6%
same,Activity,HuTu80 [12],Active
same,IC50,"SW-620; Homo sapiens, SW-620, 72 h",1.52 nM
same,IC50,"MCF7; Homo sapiens, MCF7, 72 h",1.11 nM
same,Activity,HuTu80 [13],Active
same,IC50,"[1]; Homo sapiens, SK-N-BE, 72 h",0.58 nM
same,IC50,"[2]; Homo sapiens, HuTu80, 72 h",1.37 nM
same,Activity,[15],34%
COc1ccc([C@@H]2[C@H](O)C(=O)N2c2cc(OC)cc(OC)c2)cc1 (racemic),Activity,HeLa,Active
same,IC50,"[2]; Homo sapiens, HuTu80, 72 h",125 nM
COc1ccc([C@@H]2[C@H](O)C(=O)N2c2cc(OC)c(OC)c(OC)c2)cc1N,IC50,"[2]; Homo sapiens, HuTu80, 72 h",101 nM
COc1ccc([C@H]2[C@H](O)C(=O)N2c2cc(OC)cc(OC)c2)cc1 (stereo in doubt; (-)),IC50,[2]; hutu80,83.5 nM
